The results in this text go back to ChEMBL document CHEMBL1131082, “Discovery and preliminary SAR studies of a novel, nonsteroidal progesterone receptor antagonist pharmacophore” (J Med Chem, 1998).

The target of experiment [1] is T1, Mineralocorticoid receptor (Homo sapiens) (UniProt P08235).
T1 sequence (whole entry): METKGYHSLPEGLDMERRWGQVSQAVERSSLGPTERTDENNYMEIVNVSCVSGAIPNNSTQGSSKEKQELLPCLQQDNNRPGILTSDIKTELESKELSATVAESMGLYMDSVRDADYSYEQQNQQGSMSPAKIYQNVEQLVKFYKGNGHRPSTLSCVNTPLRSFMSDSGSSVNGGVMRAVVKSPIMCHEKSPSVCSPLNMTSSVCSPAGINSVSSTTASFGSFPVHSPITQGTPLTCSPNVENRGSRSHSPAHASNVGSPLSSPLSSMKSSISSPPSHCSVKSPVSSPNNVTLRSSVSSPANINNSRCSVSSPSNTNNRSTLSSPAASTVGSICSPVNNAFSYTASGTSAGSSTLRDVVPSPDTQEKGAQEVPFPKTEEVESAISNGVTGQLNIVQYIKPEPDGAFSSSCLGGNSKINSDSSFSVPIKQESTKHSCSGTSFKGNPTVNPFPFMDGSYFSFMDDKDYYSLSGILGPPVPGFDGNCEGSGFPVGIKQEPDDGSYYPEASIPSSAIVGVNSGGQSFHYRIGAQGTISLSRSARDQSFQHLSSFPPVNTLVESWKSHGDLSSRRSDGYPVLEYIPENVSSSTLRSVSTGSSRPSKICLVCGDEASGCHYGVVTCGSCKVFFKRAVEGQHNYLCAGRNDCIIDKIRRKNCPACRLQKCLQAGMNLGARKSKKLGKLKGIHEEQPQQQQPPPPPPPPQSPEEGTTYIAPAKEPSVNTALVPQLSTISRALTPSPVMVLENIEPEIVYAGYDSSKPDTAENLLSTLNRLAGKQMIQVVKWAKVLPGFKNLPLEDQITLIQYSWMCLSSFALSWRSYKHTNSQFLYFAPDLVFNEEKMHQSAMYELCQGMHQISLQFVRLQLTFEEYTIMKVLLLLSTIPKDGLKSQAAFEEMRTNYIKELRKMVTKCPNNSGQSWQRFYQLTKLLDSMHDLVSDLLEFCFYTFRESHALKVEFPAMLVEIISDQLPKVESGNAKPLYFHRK
Kind of experiment: Efficacy as percent inhibition of Mineralocorticoid receptor with aldosterone EC50. Put shortly:
(§1)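 hMR antagonist cotransfection assay run with an EC50 concentration of aldosterone as agonist. Potency is the IC50. Efficacy is % of maximal inhibition. Values are the mean ± SEM of at least two independent experiments, or one experiment where marked.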

The target in experiment [2] is Estrogen receptor (Homo sapiens) (UniProt Q92731+P03372).
For experiment [3], the target named is T2, Progesterone receptor (Homo sapiens, UniProt P06401).
T2 sequence (P06401 whole entry): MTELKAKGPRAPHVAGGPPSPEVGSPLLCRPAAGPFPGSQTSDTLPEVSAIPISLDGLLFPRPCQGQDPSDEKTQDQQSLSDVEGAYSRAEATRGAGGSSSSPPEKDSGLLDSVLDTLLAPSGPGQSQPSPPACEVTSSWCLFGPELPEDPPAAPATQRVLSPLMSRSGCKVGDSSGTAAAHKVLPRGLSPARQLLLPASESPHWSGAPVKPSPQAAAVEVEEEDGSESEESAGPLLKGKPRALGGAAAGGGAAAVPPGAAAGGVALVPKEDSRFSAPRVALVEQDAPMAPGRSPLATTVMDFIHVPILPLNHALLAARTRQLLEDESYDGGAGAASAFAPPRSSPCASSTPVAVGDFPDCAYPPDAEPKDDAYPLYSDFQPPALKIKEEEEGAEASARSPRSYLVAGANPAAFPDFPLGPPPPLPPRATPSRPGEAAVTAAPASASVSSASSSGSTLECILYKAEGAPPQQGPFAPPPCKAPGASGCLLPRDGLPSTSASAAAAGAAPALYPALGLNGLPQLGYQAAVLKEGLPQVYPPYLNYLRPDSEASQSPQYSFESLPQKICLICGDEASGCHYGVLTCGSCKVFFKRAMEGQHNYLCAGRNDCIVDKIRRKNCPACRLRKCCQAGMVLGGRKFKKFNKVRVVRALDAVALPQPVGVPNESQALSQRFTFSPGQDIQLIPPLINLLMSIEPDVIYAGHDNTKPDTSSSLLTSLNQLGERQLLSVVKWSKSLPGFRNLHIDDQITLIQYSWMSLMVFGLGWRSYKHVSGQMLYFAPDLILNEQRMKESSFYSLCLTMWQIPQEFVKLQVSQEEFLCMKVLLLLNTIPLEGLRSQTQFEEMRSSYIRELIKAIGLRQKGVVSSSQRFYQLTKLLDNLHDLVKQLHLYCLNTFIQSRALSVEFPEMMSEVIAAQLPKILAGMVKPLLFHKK
In words: In vitro antagonist activity against human progesterone receptor isoform B(hPR-B) in mammalian(CV-1) cells. It counts as functional, cell-based.

Experiment [4] addresses T2, Progesterone receptor. Kind of experiment: Binding affinity against Baculovirus-Expressed hPR-A.
For experiment [5], the target named is T3, Androgen receptor (Homo sapiens) (UniProt P10275).
T3 sequence (whole entry): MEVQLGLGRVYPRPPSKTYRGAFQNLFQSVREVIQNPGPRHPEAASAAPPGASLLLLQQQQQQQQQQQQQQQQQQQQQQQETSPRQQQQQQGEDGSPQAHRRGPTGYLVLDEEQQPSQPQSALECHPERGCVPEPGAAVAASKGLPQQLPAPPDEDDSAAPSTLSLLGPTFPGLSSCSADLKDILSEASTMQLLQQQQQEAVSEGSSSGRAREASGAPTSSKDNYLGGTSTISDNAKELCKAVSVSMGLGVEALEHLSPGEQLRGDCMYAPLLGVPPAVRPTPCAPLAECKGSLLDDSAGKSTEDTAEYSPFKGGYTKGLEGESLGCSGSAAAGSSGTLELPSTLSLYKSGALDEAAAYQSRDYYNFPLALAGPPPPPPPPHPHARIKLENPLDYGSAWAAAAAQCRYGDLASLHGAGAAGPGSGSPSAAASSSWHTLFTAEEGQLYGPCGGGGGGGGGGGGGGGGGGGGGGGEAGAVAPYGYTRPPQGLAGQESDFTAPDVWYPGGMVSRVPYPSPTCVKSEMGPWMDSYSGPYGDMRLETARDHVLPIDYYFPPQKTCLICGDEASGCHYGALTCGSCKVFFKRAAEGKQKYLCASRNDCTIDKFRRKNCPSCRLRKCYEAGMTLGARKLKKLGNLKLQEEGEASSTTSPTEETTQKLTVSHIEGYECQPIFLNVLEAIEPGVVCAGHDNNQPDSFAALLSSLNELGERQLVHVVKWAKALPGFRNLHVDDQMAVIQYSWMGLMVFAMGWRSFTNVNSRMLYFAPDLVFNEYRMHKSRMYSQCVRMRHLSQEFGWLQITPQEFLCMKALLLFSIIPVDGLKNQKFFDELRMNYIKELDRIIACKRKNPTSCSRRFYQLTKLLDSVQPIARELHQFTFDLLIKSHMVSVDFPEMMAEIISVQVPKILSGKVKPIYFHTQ

Experiment [6] concerns the target T4, Glucocorticoid receptor (Homo sapiens) (UniProt P04150).
T4 sequence (whole entry): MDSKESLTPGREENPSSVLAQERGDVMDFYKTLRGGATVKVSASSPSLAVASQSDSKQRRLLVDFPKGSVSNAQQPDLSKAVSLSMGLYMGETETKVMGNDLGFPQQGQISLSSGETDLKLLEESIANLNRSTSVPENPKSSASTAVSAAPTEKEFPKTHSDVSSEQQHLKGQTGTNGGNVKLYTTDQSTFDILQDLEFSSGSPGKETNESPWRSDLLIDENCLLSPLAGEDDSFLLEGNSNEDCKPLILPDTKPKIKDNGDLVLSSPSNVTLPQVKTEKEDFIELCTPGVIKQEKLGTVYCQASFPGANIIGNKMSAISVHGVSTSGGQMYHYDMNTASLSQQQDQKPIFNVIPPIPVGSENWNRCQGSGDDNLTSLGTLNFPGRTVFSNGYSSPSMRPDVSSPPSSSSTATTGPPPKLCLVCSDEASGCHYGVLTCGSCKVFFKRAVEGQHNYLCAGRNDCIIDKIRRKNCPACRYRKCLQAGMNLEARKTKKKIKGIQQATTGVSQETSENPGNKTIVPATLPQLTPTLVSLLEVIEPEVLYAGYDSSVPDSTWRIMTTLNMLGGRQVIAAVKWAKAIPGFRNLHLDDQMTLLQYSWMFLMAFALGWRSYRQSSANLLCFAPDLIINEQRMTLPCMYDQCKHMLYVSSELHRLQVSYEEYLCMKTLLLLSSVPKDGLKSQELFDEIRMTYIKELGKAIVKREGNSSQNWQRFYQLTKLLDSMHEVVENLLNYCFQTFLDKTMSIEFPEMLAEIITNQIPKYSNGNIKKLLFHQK

The target in experiment [7] is T1, Mineralocorticoid receptor (Homo sapiens). In words: Antagonist activity against Mineralocorticoid receptor. It counts as functional. In short, it runs like this:
as §1

Where only a bound is given, the exact number is not on record here.

In turn, `CC1=CC(C)(C)Nc2ccc(-c3cccc(C#N)c3)cc21` registered an Efficacy in experiment [1] of 94%. Also, the Potency in experiment [2] is over 1 µM; in experiment [5], 0.227 µM; in experiment [6], over 1 µM; in experiment [7] it was over 1 µM. Moreover, the IC50 in experiment [3] was determined as 0.038 µM. Also, the Ki in experiment [4] was 0.019 µM.

As for `CC1=CC(C)(C)Nc2ccc(-c3cc(F)cc([N+](=O)[O-])c3)cc21`, 0.07 µM corresponded to half-maximal inhibition in experiment [3] (IC50). In experiment [4], this molecule displayed a Ki of 0.005 µM.

As to `CC#C[C@]1(O)CC[C@H]2[C@@H]3CCC4=CC(=O)CCC4=C3[C@@H](c3ccc(N(C)C)cc3)C[C@@]21C`, the Potency in experiment [2] and in experiment [7] was over 1 µM throughout.

Molecule `CC1=CC(C)(C)Nc2ccc(-c3cc(F)cc(F)c3)cc21` displayed an IC50 in experiment [3] of 0.079 µM. In experiment [4], this molecule gave a Ki of 0.01 µM.

In turn, `CC1=CC(C)(C)Nc2ccc(-c3ccccc3)cc21` registered an IC50 in experiment [3] of 0.783 µM. Besides, in experiment [4], the Ki is 0.133 µM.

For the molecule `CN(C)c1ccc([C@H]2C[C@]3(C)[C@@H](CC[C@]3(O)CCCO)[C@@H]3CCC4=CC(=O)CCC4=C32)cc1`, the Potency was 0.269 µM in experiment [5], 0.027 µM in experiment [6] and over 1 µM in experiment [7].

In turn, `CC1=CC(C)(C)Nc2ccc(-c3cccc(F)c3)cc21` had an IC50 in experiment [3] of 0.75 µM. The same molecule showed a Ki in experiment [4] of 0.182 µM.

In turn, `CC1=CC(C)(C)Nc2ccc(-c3cc(F)cc(C#N)c3)cc21` gave an Efficacy in experiment [1] of 80%. The Potency in experiment [2], in experiment [6] and in experiment [7] was over 1 µM throughout.
